Laboratory results published in ChEMBL document CHEMBL1124035, “1-Amino-substituted 4-methyl-5H-pyrido[4,3-b]indoles (gamma-carbolines) as tricyclic analogues of ellipticines: a new class of antineoplastic agents” (1988).

Key:
[1] = tested on: Mus musculus; experiment: Median survival day in B16 melanoma cell line when a dose of 10 mg/kg administered intraperitoneally to mice; type: functional; conditions: route intraperitoneal
Procedure, shortened: (§1)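 B16 melanoma in hybrid BD F1 mice. At D0 each mouse was inoculated ip with 0.5 mL of homogenate made from 1 g of tumour in 10 mL of physiological serum. Compounds were given ip daily at the stated doses for 9 days (D1-9), with cis-platinum 0.5 mg/kg under the same schedule as positive control.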

[2] = tested on: Mus musculus; experiment: Median survival day in B16 melanoma cell line when a dose of 2.5 mg/kg administered intraperitoneally to mice; type: functional; conditions: route intraperitoneal; procedure, shortened: as §1
[3] = tested on: Mus musculus; experiment: Median survival day in B16 melanoma cell line when a dose of 5 mg/kg administered intraperitoneally to mice; type: functional; conditions: route intraperitoneal; procedure, shortened: as §1
[4] = tested on: Mus musculus; experiment: Weight change in g when a dose of 5 mg/kg administered intraperitoneally in B-16 melanoma infected mice; type: functional; conditions: route intraperitoneal
Procedure, shortened: (§2)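 Hybrid BDF1 mice were inoculated ip at D0 with 0.5 mL of B16 melanoma homogenate (1 g tumor in 10 mL physiological serum). Drug was given ip daily on days 1-9, with cis-platinum 0.5 mg/kg as positive control on the same schedule.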

[5] = tested on: Mus musculus; experiment: Survivors at day 30 when a dose of 80 mg/kg to P388 leukemia model; 0/10; type: functional
[6] = tested on: Mus musculus; experiment: Survivors at day 60 when a dose of 10 mg/kg to B16 melanoma infected mice; 4/10; type: functional
[7] = tested on: Mus musculus; experiment: Antitumor activity against P388 leukemia in mice at a dose of 30 mg/kg administered intraperitoneally for 5 days; type: functional, organism-based; design: dose 30 mg/kg
Procedure, shortened: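 CDF1 hybrid male or female mice, 10 per group, were inoculated ip on day 0 with 10^6 viable P388 leukemia cells. Drug in distilled water was given ip (0.1 mL/10 g body weight) daily on days 1-5, with vehicle, 5-fluorouracil and BD 84 controls given the same way. T/C = median survival of treated/controls × 100; T/C > 128% counted as significant.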

[8] = tested on: Mus musculus; experiment: Weight change in g when a dose of 80 mg/kg administered intraperitoneally to P388 leukemia model; conditions: route intraperitoneal
[9] = tested on: Mus musculus; experiment: Median survival day of B16 melanoma infected mice, when a dose of 10 mg/kg administered intraperitoneally; type: functional; conditions: route intraperitoneal; procedure, shortened: as §1
[10] = tested on: Mus musculus; experiment: […] in C38 adenocarcinoma cell line when a dose of 50 mg/kg administered intravenously in mice; type: functional, MC-38; conditions: route intravenous
Procedure, shortened: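 C38 colon adenocarcinoma in hybrid BD F1 mice, 10 per test. A standard 3-mm³ tumour fragment was implanted sc. Drugs were given iv at the stated doses on D1 or on D2 + D9, following the Geran et al. NCI protocol.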

[11] = tested on: Mus musculus; experiment: Median tumoral volume in C38 adenocarcinoma model when a dose of 50 mg/kg administered intravenously on D1 to mice; type: functional; conditions: route intravenous
Procedure, shortened: (§3)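 Geran protocol in hybrid BDF1 mice, 10 per test, implanted sc with a standard 3-mm³ fragment of C38 colon adenocarcinoma. Drug was given iv at the stated doses on D1, or on D2 + D9, and tumor growth was followed.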

[12] = tested on: Mus musculus; experiment: Antitumor activity against L1210 cells at a dose of 20 mg/kg administered intravenously to mice; type: functional; conditions: route intravenous
Procedure, shortened: (§4)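 P388 (10^6 cells) or L1210 (10^5 cells) leukemia was inoculated ip in mice at D0, followed by a single iv drug treatment on D1. Weight change was recorded. T/C % = median survival day of treated / controls × 100; survivors noted at D30; 10-15 mice per group.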

[13] = tested on: Mus musculus; experiment: Weight change in g when a dose of 5 mg/kg administered intraperitoneally to P388 leukemia infected mice; type: functional; conditions: route intraperitoneal
Procedure, shortened: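 P388 model with a single ip dose. Mice (10 per group) were inoculated ip at D0 with 10^6 P388 cells and given one ip drug dose at D1. Body-weight change (g), median survival day, T/C and survivors at D30 were recorded.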

[14] = tested on: Mus musculus; experiment: Survivors at day 60 when a dose of 2.5 mg/kg to B16 melanoma infected when tested in 10 mice; type: functional
[15] = tested on: Mus musculus; experiment: Survivors at day 60 when a dose of 10 mg/kg to B16 melanoma infected when tested in 10 mice; type: functional
[16] = tested on: Mus musculus; experiment: Weight change in g at a dose of 50 mg/kg intravenous administration to P388 leukemia model; type: functional
Procedure, shortened: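 Mice (10 per group) were inoculated ip at D0 with 10^6 P388 leukemia cells and given a single iv dose at D1. Read-outs were weight change (g), median survival day, T/C % versus controls and survivors at D30.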

[17] = tested on: Mus musculus; experiment: Median survival day of B16 melanoma infected mice when a dose of 2.5 mg/kg administered intraperitoneally; type: functional; conditions: route intraperitoneal; procedure, shortened: as §1
[18] = tested on: Mus musculus; experiment: Median tumoral volume of C38 adenocarcinoma model when a dose of 100 mg/kg administered intravenously on D1 to mice; type: functional; conditions: route intravenous; procedure, shortened: as §3
[19] = tested on: Mus musculus; experiment: Median survival day in L1210 leukemia mice model when a dose of 40 mg/kg administered intravenously; type: functional; conditions: route intravenous
Procedure, shortened: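 L1210 leukaemia in CDF1 hybrid male or female mice, 10 per group. At D0, 10^5 viable cells were inoculated ip, followed by a single iv dose on D1. Median survival day was recorded, and T/C was calculated as treated/control median survival × 100.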

[20] = tested on: Mus musculus; experiment: Antitumor activity against L1210 leukemia mice model at a dose of 20 mg/kg administered intravenously; type: functional; conditions: route intravenous; procedure, shortened: as §4
[21] = tested on: Mus musculus; experiment: Survivors at day D30 when a dose of 40 mg/kg administered intravenously to L1210 leukemia mice model; 0/10; type: functional; conditions: route intravenous
[22] = tested on: Mus musculus; experiment: Survivors at day D32 when a dose of 50 mg/kg administered intravenously to C38 adenocarcinoma mice models; 10/10; type: functional; conditions: route intravenous
Procedure, shortened: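 Hybrid BDF1 mice, 10 per test, were implanted sc with a standard 3-mm³ fragment of C38 colon adenocarcinoma. Drug was given iv either on D1 alone or on D2 and D9. Animals were followed per NCI (Geran) protocol.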

[23] = tested on: Mus musculus; experiment: Weight change in g when a dose of 2.5 mg/kg administered intraperitoneally B16 melanoma infected mice; type: functional; conditions: route intraperitoneal; procedure, shortened: as §2
[24] = tested on: Mus musculus; experiment: Antitumor activity against P388 leukemia in mice at a dose of 20 mg/kg administered intraperitoneally; type: functional, organism-based; design: dose 20 mg/kg
Procedure, shortened: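 CDF1 hybrid male or female mice, 10 per group, were inoculated ip with 10^6 viable P388 cells on day 0. Drugs in distilled water were given ip (0.1 mL/10 g body weight) daily D1-5. Vehicle, 5-fluorouracil and BD 84 were given the same way. T/C = median survival day of treated / controls × 100; T/C > 128% was significant; cures counted at D60.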

[25] = tested on: Mus musculus; experiment: Weight change in g when a dose of 10 mg/kg administered intraperitoneally B16 melanoma infected mice; type: functional; conditions: route intraperitoneal; procedure, shortened: as §2

In the case of CCN(CC)CCCNc1[nH]cc(C)c2nc3ccc(O)cc3c1-2, the Median survival day [1] is reported as 56.25, the Median survival day [2] is reported as 34 and the Median survival day [3] is reported as 48. The Weight change [4] was -0.1 g, the Survivors [5] was 0 and the Survivors [6] was 4. The T/C [7] was “Toxic” and the Weight change [8] was -1.7 g.

For Cc1cnc(NCCCN(C)C)c2c3cc(O)ccc3n(C)c12, the Median survival day [9] was 11.75, the Median tumoral volume [10] was 0 cm*3 and the Median tumoral volume [11] was 2.73 cm*3. For the same compound, the T/C [12] was 157%, the Weight change [13] was -1.2 g and the Survivors [14] was 0. It also gave a Survivors [15] of 0 and a Weight change [16] of 0.5 g.

In the case of CCN(CC)CCCNc1ncc(C)c2c1c1cc(O)ccc1n2C, the Median survival day [17] is reported as 35.25, the Median tumoral volume [18] is reported as 3.24 cm*3 and the Median survival day [19] is reported as 13.3. The T/C [20] was 132%, the Survivors [21] was 0 and the Survivors [22] was 10. For the same compound, the Weight change [23] was 0.6 g, the T/C [24] was “Toxic” and the Weight change [25] was -1 g.
